Source: PubChem
Compounds with a hit are over-represented: about 4.8% of the library has one in this group of screens.
CSC inhib = blocks cancer stem cells; actives 1.1% (n = 300,000); inhibition, % at 7.5 µM; cancer stem cell-like cells viability, luminescence; in the data active means inhibition above about 75%; inconclusive means no clear call, values can overlap the other calls; tested in HMLE shEcad cells
Mdm2 MdmX PPI = disrupts the human Mdm2-MdmX interaction; SaOS-2 split-luciferase Mdm2/MdmX complementation, luminescence; O15151+Q00987; inhibition, % at 8 µM; actives 3% (n = 330,000);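 active means inhibition of at least 50% at 8 µM in the primary screen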
Target sequence (O15151 whole entry, looked up): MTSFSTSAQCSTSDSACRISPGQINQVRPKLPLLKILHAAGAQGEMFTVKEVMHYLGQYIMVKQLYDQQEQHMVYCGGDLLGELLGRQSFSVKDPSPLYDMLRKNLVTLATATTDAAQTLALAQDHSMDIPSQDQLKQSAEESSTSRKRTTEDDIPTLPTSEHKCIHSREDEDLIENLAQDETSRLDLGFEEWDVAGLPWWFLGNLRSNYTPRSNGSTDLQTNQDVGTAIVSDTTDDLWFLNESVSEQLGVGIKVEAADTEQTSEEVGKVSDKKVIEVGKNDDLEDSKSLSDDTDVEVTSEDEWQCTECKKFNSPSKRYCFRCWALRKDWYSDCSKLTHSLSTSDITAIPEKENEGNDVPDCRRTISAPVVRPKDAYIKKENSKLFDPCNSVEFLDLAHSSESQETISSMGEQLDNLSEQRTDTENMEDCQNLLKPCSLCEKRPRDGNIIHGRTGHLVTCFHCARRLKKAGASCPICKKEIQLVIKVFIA
Target sequence (Q00987 whole entry, looked up): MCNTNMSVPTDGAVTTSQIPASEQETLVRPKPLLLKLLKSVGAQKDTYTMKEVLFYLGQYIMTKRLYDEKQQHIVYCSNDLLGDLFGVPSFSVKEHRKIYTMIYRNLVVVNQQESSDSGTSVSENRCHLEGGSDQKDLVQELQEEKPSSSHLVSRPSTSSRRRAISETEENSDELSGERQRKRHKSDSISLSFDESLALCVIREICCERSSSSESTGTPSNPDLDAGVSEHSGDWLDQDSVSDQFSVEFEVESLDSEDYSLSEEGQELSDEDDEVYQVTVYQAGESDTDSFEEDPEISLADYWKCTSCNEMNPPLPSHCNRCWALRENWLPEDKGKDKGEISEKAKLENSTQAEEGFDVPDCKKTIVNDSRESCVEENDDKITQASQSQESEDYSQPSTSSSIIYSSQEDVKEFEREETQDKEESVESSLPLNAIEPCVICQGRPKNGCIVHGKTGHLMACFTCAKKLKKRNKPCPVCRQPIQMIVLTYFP
SKKanGAS inh = inhibitors of SKKanGAS S. pyogenes growth in kanamycin (SK-promoter or general growth effect); inhibition, % at 7.5 µM; BacTiter-Glo, 6 h; AID 1662; actives 1.3% (n = 300,000);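 active means mean replicate score, as percent of positive control median, at least 50; inconclusive means mean below 50 but one replicate at or above 50; inactive means mean and every replicate below 50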;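 further: strain carries kanamycin resistance gene driven by streptokinase promoter and grows in 40 µg/ml kanamycin; loss of luminescence reflects streptokinase promoter inhibition or plain growth inhibition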
UPR XBP1 act = adaptive UPR (XBP1) activation; CHO-XBP1 luciferase reporter, IRE1-XBP1 UPR activation, luminescence; percent of tunicamycin response, DMSO as zero; activation, % at 20 µM; actives 0.33% (n = 330,000);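 active means versus positive control, 20 µM dose yields 30% or more activation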
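Material: CHO-XBP1 cells stably carrying IRE1-XBP1-driven luciferase reporter / Amount: 1000 cells per well / Compound: 20 µM, 1% DMSO / Times: 6 h treatment, 37 °C / Detection: luciferase luminescence / Measure: % activation of reporter signal versus tunicamycin and DMSO controls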
UPR CHOP act = activators of apoptotic arm of unfolded protein response (CHOP); CHO-CHOP luciferase reporter, UPR activation, luminescence; percent of tunicamycin response over DMSO baseline; activation, % at 10 µM; actives 0.34% (n = 330,000);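 active means at 10 µM dose, activation of 40% or more, normalized to positive control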
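Test system: CHO CHOP reporter cells. Input: 500 CHO-CHOP cells per well. Medium: F12 with 10% FBS. Technique: luciferase luminescence. Measure: percent activation relative to tunicamycin control. Dosing: 10 µM compound, 0.5% DMSO. Timing: 16-18 h cell attachment, then 6 h compound exposure, 37 °C.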
Beta apoptosis = blocks beta cell apoptosis. INS-1E cytokine-induced death, ATP luminescence, 48 h; percent of positive-control rescue, neutral wells zero. protection from apoptosis, % (concentration not given with the values). actives 0.8% (n = 300,000);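 active means Every replicate reaches about 75%, or at least half do and their mean reaches it too, limit read from the data; inconclusive means At least half of replicates reach the limit but their mean does not; inactive means Under half of replicates reach the limit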;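 further: higher means more ATP so stronger rescue from cytokine killing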
Of the large screens only hits and unclear results are named; the others gave an inactive call.

COc1ccc(/C=N\NC(=O)c2ccc(=O)[nH]n2)cc1O	none (no result: CSC inhib, Beta apoptosis)
O=C(CN1C2CCCC1CC(NC(=O)c1ccccc1)C2)Nc1ccccc1 (stereo not given)	none
Cc1c(C(=O)Nc2ccc(-c3nnc4n3CCCCC4)cc2)oc2c1ccc1ccccc12	CSC inhib 117
CCc1ccccc1NC(=O)CCc1c(C)nc(SC)nc1C	none
CCN1C(=O)C(=O)N(CC(=O)N2CCN(c3ccccc3)CC2)C1=O	none
Cc1cc(C)c2nc(N3CCCC(C(=O)NC4CCCC4)C3)sc2c1 (stereo not given)	none (no result: Beta apoptosis)
Cc1ccc(NC(=O)Nc2ccc(F)c(Cl)c2)cc1	none
CCc1cc2c(=O)nc3n(c2s1)Cc1ccccc1/C3=C(/O)c1ccc(F)cc1	CSC inhib 80.7
CCCOc1ccc(C2C(C(=O)c3cc4ccccc4o3)=C(O)C(=O)N2c2cc(C)on2)cc1OC (stereo not given)	SKKanGAS inh 98
CCN(C(=O)COC(=O)/C=C/c1cccc(Br)c1)C1CCS(=O)(=O)C1 (stereo not given)	none
O=C(COc1ccccc1[N+](=O)[O-])Nc1ccc2oc(=O)ccc2c1	none
c1cc(-c2noc(CC3CCCCC3)n2)ccn1	Beta apoptosis 79.1
Cc1ccsc1CN(C)C(=O)CN1C(=O)NC2(CCCCC2C)C1=O (stereo not given)	none (no result: CSC inhib, SKKanGAS inh)
CC(=O)c1cccc(Nc2nc(-c3ccccc3)cs2)c1	none
COc1ccccc1Cn1nnc2c(=O)[nH]c(C3CCN(C(=O)c4ccccc4Cl)CC3)nc21	SKKanGAS inh 91
Cc1ccc2nc(-c3ccc(N)cc3)sc2c1	SKKanGAS inh 54
O=C(COc1ccc([N+](=O)[O-])cc1)Nc1ccc(C(=O)NCc2cccnc2)cc1	Beta apoptosis 101.0
Cc1ccc(NC2CCCN(C(=O)c3cccc(-c4ncc[nH]4)c3)C2)cc1C (stereo not given)	none
COc1ccc(Br)cc1C(=O)NC(=S)Nc1c(C)n(C)n(-c2ccccc2)c1=O	none
O=C(NNc1ccc(Cl)cc1)c1sccc1Cl	CSC inhib 94.4
O=C(Nc1nnc(-c2cccs2)o1)c1ccc(S(=O)(=O)N2CCOCC2)cc1	none
CN(/N=C/c1ccc(Cl)cc1)c1ncc(Cl)cc1C(F)(F)F	SKKanGAS inh 73.3
COc1ccccc1CNc1ncnc2sccc12	Beta apoptosis 97
O=C(O)c1ccc(N=Nc2c(O)[nH]c3ccc(Br)cc23)cc1	SKKanGAS inh 71
COc1ccc(S(=O)(=O)N2CCOC23CCN(S(=O)(=O)c2c(C)cc(C)cc2C)CC3)cc1	none
COc1ccccc1NC(=O)CSc1nnc(C2CCCCC2)n1-c1ccccc1	CSC inhib 82
CCOC(=O)c1ccc(-n2cccc2/C=C2\NC(=O)NC2=O)cc1	none (no result: SKKanGAS inh)
N/N=C/C(=N\Nc1ccc(Cl)cc1)C(=O)c1ccncc1	CSC inhib 76
CCOC(=O)c1c(C)n(C)c2ccc(O)c(CN3CCN(C)CC3)c12	none (no result: Beta apoptosis)
CCN(CC(=O)NC1CCS(=O)(=O)C1)C(=O)c1ccc(OC)c([N+](=O)[O-])c1 (stereo not given)	none (no result: CSC inhib, SKKanGAS inh)
Cc1ccc(Sc2cc(C)nc(-c3ccccn3)n2)cc1	SKKanGAS inh 85, Beta apoptosis 87
COc1ccc(C(=O)CC(=O)C(=O)Nc2ccccc2Cl)cc1	SKKanGAS inh 56.1 (no result: Mdm2 MdmX PPI, UPR XBP1 act, UPR CHOP act)
Cc1cc(N2C(=O)C(O)=C(C(=O)c3cc4ccccc4o3)C2c2cccc(Cl)c2)no1 (stereo not given)	SKKanGAS inh 83
O=C(Cn1c(COc2ccccc2)nc2ccccc21)Nc1cc(Cl)cc(Cl)c1	none (no result: Beta apoptosis)
O=C(NCCN1CCN(c2cccc(Cl)c2)CC1)c1ccc(CSc2nc3ccncc3[nH]2)cc1	none
CN1CCN(C(=O)C2CCCN(S(=O)(=O)c3ccc(Cl)cc3)C2)CC1 (stereo not given)	none
O=C(NNC(=S)NC(=O)c1ccc(Br)cc1)c1cccc([N+](=O)[O-])c1	SKKanGAS inh 102
COc1ccc(-c2nc(CS(=O)(=O)CC(=O)NC3CCC(C)CC3)c(C)o2)cc1 (stereo not given)	none
O=C1C(NS(=O)(=O)c2cccs2)=C(N2CCN(c3cccc(C(F)(F)F)c3)CC2)C(=O)c2ccccc21	SKKanGAS inh 55
CCN(c1ccccc1)S(=O)(=O)c1cccc(C(=O)NCC2(N(C)C)CCCCC2)c1	none (no result: CSC inhib, SKKanGAS inh)
O=C(O)c1ccc(N=Nc2c(O)[nH]c3cc(Cl)ccc23)cc1	SKKanGAS inh 70
O=C(CSc1nc2ccccc2c(=O)n1Cc1ccccc1)Nc1ccc(Br)cc1C(=O)O	SKKanGAS inh 52.1
Cc1nc2ccccc2c(=O)n1Nc1cccc(Cl)c1	none
O=C(c1ccco1)N1CCC(c2nc3c(nnn3Cc3c(Cl)cccc3Cl)c(=O)[nH]2)CC1	none
COc1ccc(/C=C2\C(=O)c3ccccc3OC2c2ccccc2)cc1 (stereo not given)	CSC inhib 82.0
COc1ccc(OCC(=O)NNC(=S)NC(=O)c2ccc(Br)o2)cc1	SKKanGAS inh 71 (no result: CSC inhib)
Clc1ccc(/C(Cc2nc3ccccc3[nH]2)=N\Nc2ccccc2)cc1	SKKanGAS inh 90
COCCCN(C(=O)c1cc(-c2ccco2)nc2ccccc12)c1c(N)n(Cc2ccccc2)c(=O)[nH]c1=O	none
COc1ccc(S(=O)(=O)N2CCN(C(=O)CN3C(=O)NC(C)(c4ccc5ccccc5c4)C3=O)CC2)cc1 (stereo not given)	none
Fc1cccc(NC(=S)N2CCN(c3ccccn3)CC2)c1	none (no result: Beta apoptosis)
Cc1ccc(C(=O)NC(=S)NNC(=O)c2ccc([N+](=O)[O-])cc2)cc1	SKKanGAS inh 80
O=C(c1ccc2nc[nH]c2c1)N1CCN(c2ncc(C(F)(F)F)cc2Cl)CC1	none
Cc1cc(=O)[nH]c(SCC(=O)Nc2ccccc2C)n1	none
O=C(Nc1ccnn1C1CCN(C(=O)c2ccc(F)cc2)CC1)C1CCOC1 (stereo not given)	SKKanGAS inh 52 (no result: Beta apoptosis)
COc1ccccc1N1CC(C)(C)C(=O)N(C(=O)c2ccc(Cl)cc2)C1=S	Beta apoptosis 85
Cc1cc(/C=C2\SC(=O)N(C)C2=O)c(C)n1-c1ccc(O)cc1	SKKanGAS inh 87.8
COc1ccc(C(=O)N/N=C(\N)c2cc3ccccc3oc2=O)cc1	none (no result: CSC inhib)
Cc1ccc(-n2c(Cl)c(Cl)nc(Cl)c2=O)cc1	CSC inhib 91, Beta apoptosis 98 (no result: Mdm2 MdmX PPI, SKKanGAS inh, UPR XBP1 act, UPR CHOP act)
O=C(c1ccccc1)c1coc2c1C(=O)c1ccccc1C2=O	none
C/C(=N\NC(=O)CCCNc1ccccc1)c1ccncc1	none (no result: CSC inhib)
COc1cccc(N2C(=O)C3NN=C(C(=O)CN4C(=O)c5ccccc5C4=O)C3C2=O)c1 (stereo not given)	SKKanGAS inh 52
COc1ccccc1N=C1NC(=O)/C(=C/c2ccc(N(C)C)cc2)S1	SKKanGAS inh 56
CN1CCN(c2ccccc2NC(=O)c2ccc(N3CCCCC3)c([N+](=O)[O-])c2)CC1	none (no result: CSC inhib)
